From ChEMBL document CHEMBL4699443, “Position of lipidation influences anticancer activity of Smac analogs” (Bioorg Med Chem Lett, 2019)
pEC50: −log10 of the molar value. Blank lines part the entries; values can stand above or below the molecule they belong to. Activity calls are given as the source filed them. The rule behind the calls is not given here. Starred links: 1 amine or outer side, 2 acyl side, 3 side chain; linkers in the order of their positions; H or OH if unused. Non-standard residues stand in square brackets, D forms with d. Residues, ends and D or L forms follow the SMILES beside them. *: point of attachment. Pro(cis-4-OPh) = O=C(O)[C@@H]1C[C@H](Oc2ccccc2)CN1; Phe(3,5-F2) = N[C@@H](Cc1cc(F)cc(F)c1)C(=O)O; Bip = N[C@@H](Cc1ccc(-c2ccccc2)cc1)C(=O)O; X2 = CCCCCCCCCCCCCCCCCCS(=O)(=O)CCN*; Cysteamide = C(CS[*:3])N[*:1]; Tle = CC(C)(C)[C@H](N)C(=O)O; X1 = CCCCCCCCCCCCCCCCCCSCCN*; NMeA = CN[C@@H](C)C(=O)O; X3 = CCCCCCCCCCCCCCCCCC*; Ac4c = NC1(C(=O)O)CCC1

Experiments:
MCF7 = assay: Antiproliferative activity against human MCF7 cells assessed as growth inhibition after 48 hrs by PrestoBlue dye based fluorescence assay; type: functional, cell-based; details: MCF7, 48 h
HepG2 = assay: Antiproliferative activity against human HepG2 cells assessed as growth inhibition after 48 hrs by PrestoBlue dye based fluorescence assay; type: functional, cell-based; details: HepG2, 48 h
Hep 3B2 = assay: Antiproliferative activity against human Hep3B cells assessed as growth inhibition after 48 hrs by PrestoBlue dye based fluorescence assay; type: functional, cell-based
[1] = Antiproliferative activity against human CEMTL cells assessed as growth inhibition after 48 hrs by PrestoBlue dye based fluorescence assay; type: functional, cell-based; details: CEM-TL
SK-MEL-28 = assay: Antiproliferative activity against human SK-MEL-28 cells assessed as growth inhibition after 48 hrs by PrestoBlue dye based fluorescence assay; type: functional, cell-based; details: SK-MEL-28, 48 h
PANC-1 = assay: Antiproliferative activity against human PANC-1 cells assessed as growth inhibition after 48 hrs by PrestoBlue dye based fluorescence assay; type: functional, cell-based; details: PANC-1, 48 h
LNCaP = assay: Antiproliferative activity against human LNCAP cells assessed as growth inhibition after 48 hrs by PrestoBlue dye based fluorescence assay; type: functional, cell-based
PC-3 = assay: Antiproliferative activity against human PC-3 cells assessed as growth inhibition after 48 hrs by PrestoBlue dye based fluorescence assay; type: functional, cell-based; details: PC-3, 48 h
HCT-116 = assay: Antiproliferative activity against human HCT116 cells assessed as growth inhibition after 48 hrs by PrestoBlue dye based fluorescence assay; type: functional, cell-based; details: HCT-116, 48 h
SW480 = assay: Antiproliferative activity against human SW480 cells assessed as growth inhibition after 48 hrs by PrestoBlue dye based fluorescence assay; type: functional, cell-based; details: SW480, 48 h
FaDu = assay: Antiproliferative activity against human FADU cells assessed as growth inhibition after 48 hrs by PrestoBlue dye based fluorescence assay; type: functional, cell-based
[2] = Antiproliferative activity against human UM-SCC-6 cells assessed as growth inhibition after 48 hrs by PrestoBlue dye based fluorescence assay; type: functional, cell-based; details: UM-SCC-6, 48 h
[3] = Antiproliferative activity against human UM-SCC-12 cells assessed as growth inhibition after 48 hrs by PrestoBlue dye based fluorescence assay; type: functional, cell-based; details: UM-SCC-12, 48 h
Jurkat = assay: Antiproliferative activity against human Jurkat cells assessed as growth inhibition after 48 hrs by PrestoBlue dye based fluorescence assay; type: functional, cell-based
KOPN-8 [4] = assay: Antiproliferative activity against human KOPN-8 cells assessed as growth inhibition after 48 hrs by PrestoBlue dye based fluorescence assay; type: functional, cell-based; details: KOPN-8, 48 h
MOLT-4 = assay: Antiproliferative activity against human MOLT-4 cells assessed as growth inhibition after 48 hrs by PrestoBlue dye based fluorescence assay; type: functional, cell-based; details: MOLT-4, 48 h
MV4-11 = assay: Antiproliferative activity against human MV4-11 cells assessed as growth inhibition after 48 hrs by PrestoBlue dye based fluorescence assay; type: functional, cell-based; details: MV4-11, 48 h
NALM-6 = assay: Antiproliferative activity against human NALM6 cells assessed as growth inhibition after 48 hrs by PrestoBlue dye based fluorescence assay; type: functional, cell-based; details: NALM-6, 48 h
THP-1 = assay: Antiproliferative activity against human THP1 cells assessed as growth inhibition after 48 hrs by PrestoBlue dye based fluorescence assay; type: functional, cell-based; details: THP-1, 48 h
TF-1 = assay: Antiproliferative activity against human TF1 cells assessed as growth inhibition after 48 hrs by PrestoBlue dye based fluorescence assay; type: functional, cell-based; details: TF-1, 48 h
KOPN-8 [5] = assay: Induction of apoptosis in human KOPN8 cells assessed as viable cells at 10 uM after 24 hrs by AnnexinV/PI-staining based flow cytometry; type: functional; details: read-out: Activity
How it was run: (§1)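 KOPN-8 cells treated with 1 or 10 μM compound, alone or as an equimolar two-compound mixture. Cultured for a time course, then stained with annexin V and propidium iodide. Read by flow cytometry; populations gated by annexin V/PI staining, including annexin V+/PI+ double positives.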

KOPN-8 [6] = assay: Induction of apoptosis in human KOPN8 cells assessed as early apoptotic cells at 10 uM after 24 hrs by AnnexinV/PI-staining based flow cytometry; type: functional; how it was run: as §1
KOPN-8 [7] = assay: Induction of apoptosis in human KOPN8 cells assessed as late apoptotic cells at 10 uM after 24 hrs by AnnexinV/PI-staining based flow cytometry; type: functional; how it was run: as §1
KOPN-8 [8] = assay: Induction of apoptosis in human KOPN8 cells assessed as necrotic cells at 10 uM after 24 hrs by AnnexinV/PI-staining based flow cytometry; type: functional; how it was run: as §1
KOPN-8 [9] = assay: Induction of apoptosis in human KOPN8 cells assessed as viable cells at 10 uM after 48 hrs by AnnexinV/PI-staining based flow cytometry; type: functional; details: read-out: Activity; how it was run: as §1
KOPN-8 [10] = assay: Induction of apoptosis in human KOPN8 cells assessed as early apoptotic cells at 10 uM after 48 hrs by AnnexinV/PI-staining based flow cytometry; type: functional; how it was run: as §1
KOPN-8 [11] = assay: Induction of apoptosis in human KOPN8 cells assessed as late apoptotic cells at 10 uM after 48 hrs by AnnexinV/PI-staining based flow cytometry; type: functional; how it was run: as §1
KOPN-8 [12] = assay: Induction of apoptosis in human KOPN8 cells assessed as necrotic cells at 10 uM after 48 hrs by AnnexinV/PI-staining based flow cytometry; type: functional; how it was run: as §1
KOPN-8 [13] = assay: Induction of apoptosis in human KOPN8 cells assessed as viable cells at 10 uM after 72 hrs by AnnexinV/PI-staining based flow cytometry; type: functional; details: read-out: Activity; how it was run: as §1
KOPN-8 [14] = assay: Induction of apoptosis in human KOPN8 cells assessed as early apoptotic cells at 10 uM after 72 hrs by AnnexinV/PI-staining based flow cytometry; type: functional; how it was run: as §1
KOPN-8 [15] = assay: Induction of apoptosis in human KOPN8 cells assessed as late apoptotic cells at 10 uM after 72 hrs by AnnexinV/PI-staining based flow cytometry; type: functional; how it was run: as §1
KOPN-8 [16] = assay: Induction of apoptosis in human KOPN8 cells assessed as necrotic cells at 10 uM after 72 hrs by AnnexinV/PI-staining based flow cytometry; type: functional; how it was run: as §1
KOPN-8 [17] = assay: Induction of apoptosis in human KOPN8 cells assessed as viable cells at 10 uM after 168 hrs by AnnexinV/PI-staining based flow cytometry; type: functional; details: read-out: Activity; how it was run: as §1
KOPN-8 [18] = assay: Induction of apoptosis in human KOPN8 cells assessed as early apoptotic cells at 10 uM after 168 hrs by AnnexinV/PI-staining based flow cytometry; type: functional; how it was run: as §1
KOPN-8 [19] = assay: Induction of apoptosis in human KOPN8 cells assessed as late apoptotic cells at 10 uM after 168 hrs by AnnexinV/PI-staining based flow cytometry; type: functional; how it was run: as §1
KOPN-8 [20] = assay: Induction of apoptosis in human KOPN8 cells assessed as necrotic cells at 10 uM after 168 hrs by AnnexinV/PI-staining based flow cytometry; type: functional; how it was run: as §1
KOPN-8 [21] = assay: Induction of apoptosis in human KOPN8 cells assessed as increase in caspase 3/7 activity at 0.1 to 50 uM after 24 hrs by Caspase-glo reagent based microplate reader analysis relative to control; type: functional; details: dose microM 0.1-50
How it was run: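 MDA-MB-231 or KOPN-8 cells treated at concentrations across 0–50 μM in dose response. Enzymatic activity of caspase-3/7 and caspase-9 measured and expressed as fold increase.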

KOPN-8 [22] = assay: Induction of apoptosis in human KOPN8 cells assessed as increase in caspase 9 activity at 0.1 to 50 uM after 24 hrs by Caspase-glo reagent based microplate reader analysis relative to control; type: functional; details: dose microM 0.1-50, time […]
[23] = Antiproliferative activity against human BTTR cells assessed as growth inhibition after 48 hrs by PrestoBlue dye based fluorescence assay; type: functional, cell-based
HCC1954 = assay: Antiproliferative activity against human HCC1954 cells assessed as growth inhibition after 48 hrs by PrestoBlue dye based fluorescence assay; type: functional, cell-based; details: HCC1954, 48 h
MDA-MB-231 = assay: Antiproliferative activity against human MDA-MB-231 cells assessed as growth inhibition after 48 hrs by PrestoBlue dye based fluorescence assay; type: functional, cell-based; details: MDA-MB-231, 48 h
[24] = Antiproliferative activity against human CEM-R cells assessed as growth inhibition after 48 hrs by PrestoBlue dye based fluorescence assay; type: functional, cell-based
[25] = Antiproliferative activity against human M249 cells assessed as growth inhibition after 48 hrs by PrestoBlue dye based fluorescence assay; type: functional, cell-based; details: M249, 48 h
BXPC-3 = assay: Antiproliferative activity against human BxPC3 cells assessed as growth inhibition after 48 hrs by PrestoBlue dye based fluorescence assay; type: functional, cell-based; details: BXPC-3, 48 h
[26] = Antiproliferative activity against human COLO357/FG cells assessed as growth inhibition after 48 hrs by PrestoBlue dye based fluorescence assay; type: functional, cell-based; details: COLO 357/FG
DU-145 = assay: Antiproliferative activity against human DU145 cells assessed as growth inhibition after 48 hrs by PrestoBlue dye based fluorescence assay; type: functional, cell-based; details: DU-145, 48 h
VCaP = assay: Antiproliferative activity against human VCap cells assessed as growth inhibition after 48 hrs by PrestoBlue dye based fluorescence assay; type: functional, cell-based
T84 = assay: Antiproliferative activity against human T84 cells assessed as growth inhibition after 48 hrs by PrestoBlue dye based fluorescence assay; type: functional, cell-based; details: T84, 48 h
[27] = Antiproliferative activity against human UM-SCC-5 cells assessed as growth inhibition after 48 hrs by PrestoBlue dye based fluorescence assay; type: functional, cell-based; details: UM-SCC-5, 48 h

- pEC50 (MCF7): 4.32
- pEC50 (HepG2): 5.68
- pEC50 (SK-MEL-28): 4.95
- pEC50 (PANC-1): 5.33
- pEC50 (LNCaP): 4.98
- pEC50 (PC-3): 5.64
- pEC50 (HCT-116): 5.82
- pEC50 (SW480): 4.59
SMILES: CCCCCCCCCCCCCCCCCCS(=O)(=O)CCNC(=O)[C@H](Cc1ccc(-c2ccccc2)cc1)NC(=O)[C@@H]1C[C@H](Oc2ccccc2)CN1C(=O)[C@@H](NC(=O)[C@H](C)NC)C(C)(C)C (H-[NMeA][Tle][Pro(cis-4-OPh)][Bip]-X2)
- pEC50 (Hep 3B2): 6.62
- pEC50 [1]: 4.85
- pEC50 (FaDu): 6.19
- pEC50 [2]: 5.32
- pEC50 [3]: 5.96

- pEC50 (Jurkat): 4.66
- pEC50 (MOLT-4): 5.19
- pEC50 (MV4-11): 5.04
- pEC50 (THP-1): 5.02
SMILES: CCCCCCCCCCCCCCCCCCSCCNC(=O)[C@@H]1CCCN1C(=O)[C@H](CCCNC(=N)N)NC(=O)C1(NC(=O)[C@@H]2CCCN2C(=O)[C@H](Cc2cc(F)cc(F)c2)NC(=O)[C@@H](N)CSCCCCCCCCCCCCCCCCCC)CCC1 (H-C(X3)[Phe(3,5-F2)]P[Ac4c]RP-X1)
- pEC50 (KOPN-8 [4]): 6.00
- pEC50 (NALM-6): 5.25
- pEC50 [1]: 5.23
- pEC50 (TF-1): 5.38
- viability at 10 µM (KOPN-8 [5]): 87.7%
- Activity (KOPN-8 [6]): 1.09%
- Activity (KOPN-8 [7]): 9.22%
- Activity (KOPN-8 [8]): 2.04%
- viability at 10 µM (KOPN-8 [9]): 87.1%
- Activity (KOPN-8 [10]): 1.19%
- Activity (KOPN-8 [11]): 9.59%
- Activity (KOPN-8 [12]): 2.15%
- viability at 10 µM (KOPN-8 [13]): 91.6%
- Activity (KOPN-8 [14]): 0.58%
- Activity (KOPN-8 [15]): 6.63%
- Activity (KOPN-8 [16]): 1.23%
- viability at 10 µM (KOPN-8 [17]): 68.2%
- Activity (KOPN-8 [18]): 3.81%
- Activity (KOPN-8 [19]): 26.4%
- Activity (KOPN-8 [20]): 1.59%
- fold change (FC) (KOPN-8 [21]): 3.6
- Activity (KOPN-8 [22]): inactive

- pEC50 (HCC1954): 5.41
- pEC50 (MCF7): 4.99
- pEC50 (MDA-MB-231): 5.22
- pEC50 (MOLT-4): 5.55
- pEC50 (SK-MEL-28): 5.21
- pEC50 (BXPC-3): 5.39
- pEC50 (DU-145): 5.21
- pEC50 (VCaP): 5.15
- pEC50 (SW480): 5.04
SMILES: CN[C@@H](C)C(=O)N[C@H](C(=O)N1C[C@@H](Oc2ccccc2)C[C@H]1C(=O)N[C@@H](Cc1ccc(-c2ccccc2)cc1)C(=O)NCCS)C(C)(C)C (H-[NMeA][Tle][Pro(cis-4-OPh)][Bip]-Cysteamide)
- pEC50 [23]: 5.05
- pEC50 (NALM-6): 5.28
- pEC50 [24]: 5.54
- pEC50 [25]: 5.21
- pEC50 [26]: 5.10
- pEC50 (T84): 5.21
- pEC50 (FaDu): 5.41
- pEC50 [27]: 5.23
- pEC50 [2]: 5.22
